Reference: ChEMBL document CHEMBL4619802, “Discovery and Characterization of Pure RhlR Antagonists against Pseudomonas aeruginosa Infections” (J Med Chem, 2020)
Active and inactive are the calls of the source. The rule behind the calls is not given here.

Tests used:
[1] = test system: Pseudomonas aeruginosa; experiment: Antibacterial activity against Pseudomonas aeruginosa infected in Tenebrio molitor larvae assessed as larvae survival at 10 uM incubated for 20 days and measured every 5 days; type: functional
Outline: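 P. aeruginosa overnight culture (OD595 = 1.0) was centrifuged, and the supernatant passed through a 0.22 µm filter. 10 µL was injected into T. molitor larvae by syringe needle, with compounds or controls at 0–10 µM. Larvae were kept in Petri dishes at 25 °C for 20 days, and mortality was scored every 5 days.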

[2] = target: T1, Transcriptional regulator MvfR (Pseudomonas aeruginosa PA14) (UniProt A0A072ZLE6); experiment: Antagonist activity at Pseudomonas aeruginosa PqsR expressed in Escherichia coli DH5alpha at 0.1 to 10 uM incubated for 1.5 hrs by luminescence reporter gene assay
T1 sequence (whole entry): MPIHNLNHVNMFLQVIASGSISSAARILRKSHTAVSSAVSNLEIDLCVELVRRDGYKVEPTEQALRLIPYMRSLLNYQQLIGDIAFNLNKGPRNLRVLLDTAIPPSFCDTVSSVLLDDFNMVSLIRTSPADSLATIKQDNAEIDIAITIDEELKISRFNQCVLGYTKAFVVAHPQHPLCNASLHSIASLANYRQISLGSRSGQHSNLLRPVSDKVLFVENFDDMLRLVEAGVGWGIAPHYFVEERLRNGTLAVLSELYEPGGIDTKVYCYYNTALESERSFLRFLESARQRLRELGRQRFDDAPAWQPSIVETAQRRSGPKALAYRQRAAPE

[3] = test system: Pseudomonas aeruginosa; experiment: Effect on lasB expression in Pseudomonas aeruginosa harboring RhlR mutant up to 10 uM after 24 hrs by RT-qPCR method; type: functional, organism-based
Outline: (§1)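 P. aeruginosa overnight culture (OD595 = 1.0) was diluted 1:20 in AB medium (pH 7.5) with compounds or controls at 0–10 µM. It was grown statically in borosilicate bottles at 37 °C for 24 h, and biofilm cells were collected. Total RNA was extracted with TRI reagent. SYBR-based RT-qPCR used QS gene primers: 95 °C 10 s, then 40 cycles of 95 °C 10 s and 60 °C 10 s.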

[4] = test system: Pseudomonas aeruginosa; experiment: Downregulation of rhlA expression in Pseudomonas aeruginosa harboring RhlR mutant up to 10 uM after 24 hrs by RT-qPCR method; type: functional, organism-based; outline: as §1
[5] = target: T2, Transcriptional activator protein LasR (Pseudomonas aeruginosa (strain ATCC 15692 / PAO1 / 1C / PRS 101 / LMG12228)) (UniProt P25084); experiment: Agonist activity at Pseudomonas aeruginosa LasR expressed in Escherichia coli DH5alpha at 0.1 to 10 uM incubated for 1.5 hrs by luminescence reporter gene assay
T2 sequence (whole entry): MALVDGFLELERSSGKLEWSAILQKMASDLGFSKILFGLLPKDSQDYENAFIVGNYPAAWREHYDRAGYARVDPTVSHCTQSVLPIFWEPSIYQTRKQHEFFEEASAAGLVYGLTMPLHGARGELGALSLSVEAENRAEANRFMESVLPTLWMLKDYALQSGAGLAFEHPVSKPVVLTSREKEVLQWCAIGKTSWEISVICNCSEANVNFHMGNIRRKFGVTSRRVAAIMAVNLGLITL

[6] = target: T1, Transcriptional regulator MvfR (Pseudomonas aeruginosa PA14); experiment: Agonist activity at Pseudomonas aeruginosa PqsR expressed in Escherichia coli DH5alpha at 0.1 to 10 uM incubated for 1.5 hrs by luminescence reporter gene assay
[7] = test system: Pseudomonas aeruginosa; experiment: Effect on extracellular polymeric substance in biofilm of Pseudomonas aeruginosa assessed as reduction in protein level at 10 uM relative to control; type: functional; design: scale not given: the % may be the effect or the level left
Outline: (§2)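 Biofilm scraped from drip-flow reactor slides and resuspended in 0.01 M KCl. Sonicated 4 cycles of 5 s on/5 s off, supernatant filtered through 0.22 µm. Protein by Lowry/Folin, read at OD750. Carbohydrate by sulfuric acid 30 min then 5% phenol at 90 °C for 5 min, read at OD490. Each divided by OD595.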

[8] = test system: Pseudomonas aeruginosa; experiment: Effect on extracellular polymeric substance in biofilm of Pseudomonas aeruginosa assessed as reduction in carbohydrate level at 10 uM relative to control; type: functional; design: scale not given: the % may be the effect or the level left; outline: as §2
[9] = test system: Pseudomonas aeruginosa; experiment: Downregulation of phzC1 expression in Pseudomonas aeruginosa harboring RhlR mutant up to 10 uM after 24 hrs by RT-qPCR method; type: functional, organism-based; outline: as §1
[10] = test system: Pseudomonas aeruginosa; experiment: Antibacterial activity against Pseudomonas aeruginosa assessed as bacterial growth at 100 uM incubated for 24 hrs relative to control; type: functional
Outline: (§3)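 P. aeruginosa overnight culture (OD595 1.0) diluted 1:20 in AB medium (pH 7.5, 1% glucose, casamino acids, arginine) with compound, in borosilicate bottles, 37 °C for 24 h without shaking. Growth taken as OD595 of the suspended culture. Attached cells washed twice with PBS, stained with 0.1% crystal violet for 10 min, dye eluted in ethanol and read at 545 nm.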

[11] = test system: Pseudomonas aeruginosa; experiment: Effect on lasR expression in Pseudomonas aeruginosa harboring RhlR mutant up to 10 uM after 24 hrs by RT-qPCR method; type: functional, organism-based; outline: as §1
[12] = test system: Pseudomonas aeruginosa; experiment: Downregulation of rhlA expression in biofilm of Pseudomonas aeruginosa at 10 uM after 24 hrs by RT-qPCR analysis relative to control; type: functional
Outline: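 P. aeruginosa (OD595 1.0) diluted 1:20 in AB medium with compound in borosilicate bottles, 37 °C for 24 h. Total RNA extracted from biofilm cells and run by SYBR RT-qPCR with QS-gene primers. Cycling: 95 °C 10 s, then 40 cycles of 95 °C 10 s and 60 °C 10 s.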

[13] = test system: Pseudomonas aeruginosa; experiment: Effect on pqsR expression in Pseudomonas aeruginosa harboring RhlR mutant up to 10 uM after 24 hrs by RT-qPCR method; type: functional, organism-based; outline: as §1
[14] = test system: Pseudomonas aeruginosa; experiment: Antibacterial activity against Pseudomonas aeruginosa assessed as bacterial growth at 10 uM incubated for 24 hrs relative to control; type: functional; outline: as §3
[15] = test system: Pseudomonas aeruginosa; experiment: Effect on pycocyanin production in Pseudomonas aeruginosa harboring RhlR mutant at 10 uM after 24 hrs by […]; type: functional, organism-based
Outline: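 P. aeruginosa overnight culture (OD595 = 1.0) was diluted 1:100 in AB medium with compounds or controls at 0–10 µM and grown at 37 °C for 24 h. Pyocyanin was extracted from the supernatant with 50% TFA at 37 °C for 1 h, then filtered. It was quantified by C18 HPLC (99:1 water/TFA, 0.5 mL/min, 25 °C) as peak height at the 20 min retention time.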

With `CCCC(=O)C#Cc1ccc(F)c(F)c1` the survival at 10 µM [1] was 80%, the Activity [2] was “inactive” and the Activity [3] was “inactive”. For the same compound, the Activity [4] was “Active”, the Activity [5] was “inactive” and the Activity [6] was “inactive”. The Activity [7] was 72%, the Activity [8] was 39% and the Activity [9] was “Active”. The Activity [10] was 99%, the Activity [11] was “inactive” and the Activity [12] was 65 - 79%. The Activity [13] was “inactive”, the Activity [14] was 103% and the Activity [15] was “inactive”.
